Calls of active or inactive are those of the source.

For assay [1], the system named is Canis familiaris. In words: Antiarrhythmic property His-Purkinje conduction time(post drug) is compared to lidocaine(2) using doses(3 and 6 mg/kg); No effect. It is filed as functional, organism-based. Also noted: dose 6 mg/kg. The note with it: Canis lupus familiaris; His-Purkinje system. In short, it runs like this:
(§1)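 Mongrel dogs (about 12–25 kg), 1–4 days after coronary occlusion infarction, under sodium pentobarbital (~30 mg/kg) with 12-lead ECG monitoring. Agents and lidocaine were given iv at 3 and 6 mg/kg. Programmed ventricular stimulation was applied at baseline, about 2–5 min after each dose, and at 30 min. SVT was defined as ≥250 beats/min lasting ≥30 s. Pre means drug-free; post means after dosing.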

The test system of assay [2] is Canis familiaris. Briefly: Antiarrhythmic property ventricular effective refractory period(post drug) is compared to lidocaine(2) using doses(3 and 6 mg/kg). The class given is functional, Canis lupus familiaris, Heart. In short, it runs like this:
as §1

Assay [3] relates to Canis familiaris. In words: Tested for antiarrhythmic property by measuring ability to decrease Mean blood pressure(post drug) is compared to Lidocaine using doses(3 and 6 mg/kg). It is filed as functional, Canis lupus familiaris. In short, it runs like this:
as §1

The subject of assay [4] is Canis familiaris. Briefly: Tested for antiarrhythmic property by measuring ability to decrease heart rate(post drug) is compared to Lidocaine using doses(3 and 6 mg/kg); No effect. The class given is functional, organism-based. Also on record: dose 6 mg/kg. The note with it: Canis lupus familiaris. In short, it runs like this: as §1
Assay [5] concerns Canis familiaris. In words: Antiarrhythmic property A-V nodal conduction time(drug free) is compared to lidocaine(2) using doses(3 and 6 mg/kg); No effect. The class given is functional, organism-based. Also noted: dose 6 mg/kg. The note with it: Canis lupus familiaris; Heart. In short, it runs like this: as §1
The subject of assay [6] is Canis familiaris. In words: Antiarrhythmic property A-V nodal conduction time(post drug) is compared to lidocaine(2) using doses(3 and 6 mg/kg); No effect. Also noted: dose 6 mg/kg. It is filed as functional, organism-based. The note with it: Canis lupus familiaris; Heart. In short, it runs like this: as §1
The subject of assay [7] is Canis familiaris. Briefly: Tested for antiarrhythmic property by measuring ability to decrease Mean blood pressure (drug free) is compared to Lidocaine using doses(3 and 6 mg/kg). The class given is functional, Canis lupus familiaris. In short, it runs like this:
as §1

For assay [8], the system named is Canis familiaris. Briefly: Tested for antiarrhythmic property by measuring ability to decrease heart rate(drug free) is compared to Lidocaine using doses (3 and 6 mg/kg); No effect. The class given is functional, organism-based. Also on record: dose 6 mg/kg. The note with it: Canis lupus familiaris. In short, it runs like this:
as §1

Assay [9] concerns Canis familiaris. In words: Antiarrhythmic property is compared to lidocaine(2) using doses(3 and 6 mg/kg). Time required for the ventricular myocardium to undergo depolarization and repolarization ((post drug); No effect. Also on record: dose 6 mg/kg. The note with it: Canis lupus familiaris. It is filed as functional, organism-based. In short, it runs like this:
as §1

The test system of assay [10] is Canis familiaris. Briefly: Antiarrhythmic property His-Purkinje conduction time(drug free) is compared to lidocaine(2) using doses(3 and 6 mg/kg); No effect. The following applies: Canis lupus familiaris; His-Purkinje system. Also on record: dose 6 mg/kg. It is filed as functional, organism-based. In short, it runs like this: as §1
Assay [11] deals with Canis familiaris. Briefly: (§2) Antiarrhythmic property ventricular effective refractory period(drug free) is compared to lidocaine(2) using doses(3 and 6 mg/kg). It is filed as functional, Canis lupus familiaris, Heart. In short, it runs like this: as §1
For assay [12], the system named is Canis familiaris. In words: Antiarrhythmic property is compared to lidocaine(2) using doses(3 and 6 mg/kg). Time required for the ventricular myocardium to undergo depolarization and repolarization (drug free); No effect. It is filed as functional, organism-based. Also noted: dose 6 mg/kg. The note with it: Canis lupus familiaris. In short, it runs like this:
as §1

Assay [13] relates to Canis familiaris. Briefly: Tested for antiarrhythmic property by measuring ability to decrease heart rate(drug free) is compared to Lidocaine using doses (3 and 6 mg/kg). It is filed as functional, Canis lupus familiaris. In short, it runs like this:
as §1

For assay [14], the system named is Canis familiaris. In words: (§3) Antiarrhythmic property His-Purkinje conduction time(post drug) is compared to lidocaine(2) using doses(3 and 6 mg/kg). The class given is functional, Canis lupus familiaris, His-Purkinje system. In short, it runs like this: as §1
The subject of assay [15] is Canis familiaris. Briefly: Antiarrhythmic property is compared to lidocaine(2) using doses(3 and 6 mg/kg). Time required for the ventricular myocardium to undergo depolarization and repolarization ((post drug). The class given is functional, Canis lupus familiaris. In short, it runs like this: as §1
The test system of assay [16] is Canis familiaris. Briefly: Antiarrhythmic property A-V nodal conduction time(drug free) is compared to lidocaine(2) using doses(3 and 6 mg/kg). The class given is functional, Canis lupus familiaris, Heart. In short, it runs like this: as §1
Assay [17] concerns Canis familiaris. Briefly: Antiarrhythmic property is compared to lidocaine(2) using doses(3 and 6 mg/kg). Time required for the ventricular myocardium to undergo depolarization and repolarization (drug free). The class given is functional, Canis lupus familiaris. In short, it runs like this: as §1
Assay [18] concerns Canis familiaris. Briefly: Antiarrhythmic property His-Purkinje conduction time(drug free) is compared to lidocaine(2) using doses(3 and 6 mg/kg). It is filed as functional, Canis lupus familiaris, His-Purkinje system. In short, it runs like this: as §1
For assay [19], the system named is Canis familiaris. In words: Tested for antiarrhythmic property by measuring ability to decrease heart rate(post drug) is compared to Lidocaine using doses(3 and 6 mg/kg). The class given is functional, Canis lupus familiaris. In short, it runs like this:
as §1

Assay [20] deals with Canis familiaris. Briefly: Antiarrhythmic property A-V nodal conduction time(post drug) is compared to lidocaine(2) using doses(3 and 6 mg/kg). It is filed as functional, Canis lupus familiaris, Heart. In short, it runs like this:
as §1

The test system of assay [21] is Canis familiaris. Briefly: Tested for antiarrhythmic property by measuring ability to decrease Mean blood pressure (post drug) is compared to Lidocaine using doses(3 and 6 mg/kg). It is filed as functional, Canis lupus familiaris. In short, it runs like this: as §1
Assay [22] relates to Canis familiaris. In words: Antiarrhythmic properties are compared to lidocaine(2) using doses(3 and 6 mg/kg). Time required for the ventricular myocardium to undergo depolarization and repolarization ((post drug); No effect. The class given is functional, organism-based. Also on record: dose 6 mg/kg. The following applies: Canis lupus familiaris. In short, it runs like this:
as §1

Assay [23] has as its system Canis familiaris. Briefly: Antiarrhythmic properties are compared to lidocaine(2) using doses(3 and 6 mg/kg) measures His-Purkinje conduction time(drug free); No effect. Also noted: dose 6 mg/kg. It is filed as functional, organism-based. The following applies: Canis lupus familiaris; His-Purkinje system. In short, it runs like this: as §1
Assay [24] has as its system Canis familiaris. In words: Antiarrhythmic property Nonsustained ventricular tachycardia is compared to lidocaine(2) using dose of (3 and 6 mg/kg). The class given is functional, Canis lupus familiaris, Heart. In short, it runs like this: as §1
Assay [25] concerns Canis familiaris. In words: Antiarrhythmic property A-V nodal conduction time(post drug) is compared to lidocaine(2) using dose (3 and 6 mg/kg). The class given is functional, Canis lupus familiaris, Heart. In short, it runs like this:
as §1

Assay [26] concerns Canis familiaris. Briefly: Tested for antiarrhythmic property by measuring ability to decrease heart rate (drug free) is compared to Lidocaine using doses (3 and 6 mg/kg). It is filed as functional, Canis lupus familiaris. In short, it runs like this: as §1
For assay [27], the system named is Canis familiaris. In words: Antiarrhythmic properties are compared to lidocaine(2) using doses(3 and 6 mg/kg). Time required for the ventricular myocardium to undergo depolarization and repolarization (drug free); No effect. The class given is functional, organism-based. Also on record: dose 6 mg/kg. The following applies: Canis lupus familiaris. In short, it runs like this:
as §1

Assay [28] relates to Canis familiaris. The description is as §3. The class given is functional, Canis lupus familiaris, His-Purkinje system. In short, it runs like this:
as §1
The source holds these as a separate data set.

Assay [29] relates to Canis familiaris. In words: Antiarrhythmic property Heart rate (post drug) is compared to Lidocaine using doses(3 and 6 mg/kg). system. The class given is functional, Canis lupus familiaris. In short, it runs like this: (§4)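 Mongrel dogs (~12–25 kg), 1–4 days after coronary occlusion leaving a surviving epicardial rim, anesthetized with sodium pentobarbital (~30 mg/kg). 12-lead ECG monitored throughout. Agent given iv at 3 and 6 mg/kg. Parameters recorded before (drug free) and after dosing. Programmed electrical stimulation tested SVT inducibility (≥250 beats/min, ≥30 s) at baseline, ~2–5 min after each dose, and at 30 min.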

Assay [30] has as its system Canis familiaris. Briefly: Antiarrhythmic property Heart rate (drug free) is compared to Lidocaine using doses (3 and 6 mg/kg). The class given is functional, Canis lupus familiaris. In short, it runs like this: as §4
The subject of assay [31] is Canis familiaris. In words: Antiarrhythmic property Mean blood pressure (drug free) is compared to Lidocaine using doses(3 and 6 mg/kg). It is filed as functional, Canis lupus familiaris. In short, it runs like this:
as §4

Assay [32] deals with Canis familiaris. The description is as §2. The class given is functional, Canis lupus familiaris, Heart. In short, it runs like this: as §4
This is another data set of the same source.

Assay [33] deals with Canis familiaris. Briefly: Antiarrhythmic property Mean blood pressure(post drug) is compared to Lidocaine using doses(3 and 6 mg/kg). It is filed as functional, Canis lupus familiaris. In short, it runs like this:
as §4

Consider `CCN(CC)CC(=O)Nc1c(C)cccc1C` [LIDOCAINE], for which the HV interval entry in [1] and in assay [10] was “inactive” each time. In addition, the VERP in assay [2] amounted to 167 ms; in assay [11], 142 ms. For the same molecule, the results for the MBP in assay [3] and in [7] were 84 mmHg and 105 mmHg, respectively. For the same molecule, the HR result in assay [4] and in assay [8] was “inactive” each time. The AH interval result in assay [5] and in assay [6] was “inactive” each time. Moreover, the QT interval result in assay [9] and in assay [12] was “inactive” throughout.
As to `CC(C)N1CC2CC(CN(C(=O)c3ccc(-n4ccnc4)cc3)C2)C1`, the HR in assay [13] is given as 148 beats min-1; in assay [19] it was 110 beats min-1. Also, the HV interval in [14] came to 37 ms; in assay [18], 32 ms. The figures for the VERP in assay [2] and in [11] were 187 ms and 144 ms, respectively. Further, the MBP was determined as 84 mmHg in assay [3] and 94 mmHg in [7]. Also, the QT in assay [15] came to 288 ms; in [17], 196 ms. Moreover, the AH interval is 57 ms in assay [16] and 66 ms in assay [20].
Consider `O=C(c1ccccc1)N1CC2CC(CN(CC3CC3)C2)C1`, for which the MBP is 83 mmHg in assay [21] and 92 mmHg in assay [7]. For the same molecule, the HV interval entry in [1] and in [23] was “inactive” each time. The QT interval entry in assay [22] and in [27] was “inactive” each time. Moreover, the results for the VERP in assay [24] and in assay [11] were 190 ms and 170 ms, respectively. Also, the AH interval is given as 65 ms in assay [16] and 70 ms in assay [25]. Besides, the HR was determined as 111 beats min-1 in assay [19] and 120 beats min-1 in assay [26].
As to `CC(C)N1CC2CN(C(C)C)CC(C1)C21SCCS1`, the HV interval in assay [28] was found to be 40 ms; in assay [18], 30 ms. The HR in [29] is 105 beats min-1; in assay [30] it was 154 beats min-1. Moreover, the VERP in assay [24] is on record as 180 ms; in [32], 140 ms. Besides, the QT was 270 ms in [15] and 236 ms in assay [17]. For the same molecule, the AH interval in assay [16] is given as 56 ms; in assay [20], 75 ms. For the same molecule, the MBP is 61 mmHg in assay [31] and 76 mmHg in assay [33].
Take `O=C(c1ccc(Cl)cc1)N1CC2CC(CN(CC3CC3)C2)C1`: the MBP in assay [21] turned out to be 98 mmHg; in assay [7], 88 mmHg. In addition, the HV interval result in assay [1] and in assay [10] was “inactive” throughout. Moreover, the VERP came out at 220 ms in assay [24] and 170 ms in assay [11]. The QT is given as 250 ms in [15] and 215 ms in [17]. For the same molecule, the AH interval worked out at 60 ms in assay [16] and 68 ms in assay [25]. Also, the HR in assay [19] turned out to be 105 beats min-1; in assay [26], 125 beats min-1.

The values above are taken from ChEMBL document CHEMBL1129356, “Novel 3,7-diheterabicyclo[3.3.1]nonanes that possess predominant class III antiarrhythmic activity in 1-4 day post infarction dog models: X-ray diffraction analysis of 3-[4-(1H-imidazol-1-yl)benzoyl]-7-isopropyl-3,7-diazabicyclo[3.3.1]nona ne dihydroperchlorate” (1996).
